In ChEMBL document CHEMBL3091281, “Neuroprotective benzyl benzoate glycosides from Disporum viridescens roots in HT22 hippocampal neuronal cells” (J Nat Prod, 2013) one finds Activity and Ratio data, which are given here for six molecules.

Active and inactive are the calls of the source. The calls are words filed in the database; no cut-off is given here.

Series [1] relates to BV-2 (Mus musculus). As to the kind of experiment: Antiinflammatory activity in mouse BV2 cells assessed as inhibition of LPS-stimulated NO production at 10 to 100 uM by Griess assay. On the technique in general: Nitrite, measured by Griess reagent, commonly stands in for NO production.
The subject of series [2] is HT-22. As to the kind of experiment: Neuroprotective activity against L-glutamate-induced neurotoxicity in mouse HT22 cells assessed as cell viability at 10 to 100 uM incubated 1 hr prior to L-glutamate-challenge measured after 12 hrs by MTT assay. In kind it is functional, cell-based. An outline of the steps: (§1)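 Mouse hippocampal HT22 cells seeded at 3 × 10^4 per well in DMEM, pretreated 1 h with compound in DMSO (0.1% final), then exposed to 5 mM L-glutamate; viability by MTT after further 12 h.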
A general note: Tetrazolium dyes change colour on reduction, which living cells bring about.

Series [3] deals with BV-2 (Mus musculus). The experiment in a line: Cytotoxicity against mouse BV2 cells.
The test system of series [4] is HT-22. The experiment in a line: Cytotoxicity against mouse HT22 cells. The class given is cell-based. An outline of the steps:
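MTT viability assay in BV2 and HT22 cells, compounds tested without glutamate.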

Series [5] relates to HT-22. The experiment in a line: Neuroprotective activity against L-glutamate-induced neurotoxicity in mouse HT22 cells assessed as GR activity at 50 uM incubated 1 hr prior to L-glutamate-challenge measured after 12 hrs (reference value: 0.94 +/- 0.19 mU/mg protein). In kind it is functional.
Series [6] deals with HT-22. As to the kind of experiment: Neuroprotective activity against L-glutamate-induced neurotoxicity in mouse HT22 cells assessed as SOD activity at 50 uM incubated 1 hr prior to L-glutamate-challenge measured after 12 hrs by xanthine-xanthine oxidase reaction (reference value: 16.10 +/- 0.54 U/mg protein). In kind it is functional.
In series [7] the test system is HT-22. The experiment in a line: Neuroprotective activity against L-glutamate-induced neurotoxicity in mouse HT22 cells assessed as GSH-Px activity at 50 uM incubated 1 hr prior to L-glutamate-challenge measured after 12 hrs (reference value: 0.036 +/- 0.001 mU/mg protein). The class given is functional.
In series [8] the test system is HT-22. As to the kind of experiment: Induction of JNK phosphorylation in mouse HT22 cells at 100 uM after 0.5 to 12 hrs by Western blotting analysis. The class given is cell-based. An outline of the steps:
(§2)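 HT22 cells treated 30 min (kinases) or 12 h (HO-1) at stated concentrations or times; lysed in RIPA with protease and phosphatase inhibitors, 30 μg protein on 10% SDS-PAGE, PVDF transfer, overnight 4 °C primary antibodies (HO-1, ERK/p-ERK, JNK/p-JNK, p38/p-p38, β-actin), ECL detection.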

Series [9] relates to HT-22. The experiment in a line: Neuroprotective activity against L-glutamate-induced neurotoxicity in mouse HT22 cells assessed as GSH/GSSG ratio at 10 uM incubated 1 hr prior to L-glutamate-challenge measured after 12 hrs (reference value: 1.105 +/- 0.112). The class given is functional.
In series [10] the test system is HT-22. The experiment in a line: Neuroprotective activity against L-glutamate-induced neurotoxicity in mouse HT22 cells assessed as GSH/GSSG ratio at 100 uM incubated 1 hr prior to L-glutamate-challenge measured after 12 hrs (reference value: 1.105 +/- 0.112). The class given is functional.
For series [11], the system named is HT-22. The experiment in a line: Neuroprotective activity in mouse HT22 cells assessed as HO-1 protein expression at 100 uM by Western blotting analysis in presence of SB203580. The class given is functional, cell-based. An outline of the steps: as §2
(In western blotting, separated proteins are transferred to a membrane and probed.)

For series [12], the system named is HT-22. As to the kind of experiment: Neuroprotective activity in mouse HT22 cells assessed as HO-1 protein expression at 100 uM by Western blotting analysis in presence of SP600125. The class given is functional, cell-based. An outline of the steps:
as §2

Series [13] relates to HT-22. The experiment in a line: Neuroprotective activity against L-glutamate-induced neurotoxicity in mouse HT22 cells assessed as GSH-Px activity at 10 uM incubated 1 hr prior to L-glutamate-challenge measured after 12 hrs (reference value: 0.036 +/- 0.001 mU/mg protein). The class given is functional.
Series [14] relates to HT-22. The experiment in a line: Induction of ERK phosphorylation in mouse HT22 cells at 100 uM after 0.5 to 12 hrs by Western blotting analysis. In kind it is cell-based. An outline of the steps:
as §2

The test system of series [15] is HT-22. The experiment in a line: Neuroprotective activity against L-glutamate-induced neurotoxicity in mouse HT22 cells assessed as GR activity at 100 uM incubated 1 hr prior to L-glutamate-challenge measured after 12 hrs (reference value: 0.94 +/- 0.19 mU/mg protein). In kind it is functional.
The test system of series [16] is HT-22. As to the kind of experiment: Neuroprotective activity against L-glutamate-induced neurotoxicity in mouse HT22 cells assessed as GSH/GSSG ratio incubated 1 hr prior to L-glutamate-challenge measured after 12 hrs. In kind it is functional, cell-based.
Series [17] deals with HT-22. As to the kind of experiment: Antioxidant activity in mouse HT22 cells assessed as HO-1 protein expression at 100 uM after 6 to 18 hrs by Western blotting analysis. The class given is functional, cell-based. An outline of the steps: as §2
Series [18] concerns HT-22. The experiment in a line: Neuroprotective activity against L-glutamate-induced neurotoxicity in mouse HT22 cells assessed as SOD activity at 10 uM incubated 1 hr prior to L-glutamate-challenge measured after 12 hrs by xanthine-xanthine oxidase reaction (reference value: 16.10 +/- 0.54 U/mg protein). In kind it is functional.
In series [19] the test system is HT-22. The experiment in a line: Antioxidant activity in mouse HT22 cells assessed as HO-1 protein expression at 100 uM by Western blotting analysis. In kind it is functional, cell-based. Particulars: TDE = time-dependent effect. Summed up: as §2
The subject of series [20] is HT-22. The experiment in a line: Neuroprotective activity against L-glutamate-induced neurotoxicity in mouse HT22 cells assessed as cell viability at 100 uM incubated 1 hr prior to L-glutamate-challenge measured after 12 hrs by MTT assay in presence of SnPP. In kind it is functional, cell-based. Summed up:
as §1

For series [21], the system named is HT-22. As to the kind of experiment: Antioxidant activity in mouse HT22 cells assessed as HO-1 protein expression after 0.5 to 12 hrs by Western blotting analysis. In kind it is functional, cell-based. An outline of the steps:
as §2

Series [22] relates to HT-22. As to the kind of experiment: Neuroprotective activity against L-glutamate-induced neurotoxicity in mouse HT22 cells assessed as GSH-Px activity at 100 uM incubated 1 hr prior to L-glutamate-challenge measured after 12 hrs (reference value: 0.036 +/- 0.001 mU/mg protein). In kind it is functional.
For series [23], the system named is HT-22. As to the kind of experiment: Neuroprotective activity against L-glutamate-induced neurotoxicity in mouse HT22 cells assessed as SOD activity at 100 uM incubated 1 hr prior to L-glutamate-challenge measured after 12 hrs by xanthine-xanthine oxidase reaction (reference value: 16.10 +/- 0.54 U/mg protein). The class given is functional.
Series [24] has as its target MAP kinase p38 (Mus musculus) (UniProt P47811+O08911+Q9WUI1+Q9Z1B7). The experiment in a line: Induction of p38 phosphorylation in mouse HT22 cells at 100 uM after 0.5 to 12 hrs by Western blotting analysis. The class given is cell-based. The conditions noted are these: HT-22. Summed up: as §2
The test system of series [25] is HT-22. The experiment in a line: Neuroprotective activity against L-glutamate-induced neurotoxicity in mouse HT22 cells assessed as GSH/GSSG ratio at 50 uM incubated 1 hr prior to L-glutamate-challenge measured after 12 hrs (reference value: 1.105 +/- 0.112). The class given is functional.
In series [26] the test system is HT-22. As to the kind of experiment: Neuroprotective activity in mouse HT22 cells assessed as HO-1 protein expression at 100 uM by Western blotting analysis in presence of PD98059. The class given is functional, cell-based. An outline of the steps:
as §2

Series [27] relates to HT-22. The experiment in a line: Neuroprotective activity against L-glutamate-induced neurotoxicity in mouse HT22 cells assessed as GR activity at 10 uM incubated 1 hr prior to L-glutamate-challenge measured after 12 hrs (reference value: 0.94 +/- 0.19 mU/mg protein). In kind it is functional.

Turning to `COc1c(O)ccc(O[C@@H]2O[C@@H](C)[C@H](O)[C@@H](O)[C@H]2O)c1C(=O)OCc1ccccc1O[C@@H]1O[C@H](CO)[C@@H](O)[C@H](O)[C@H]1O`, the result in [1] and in series [2] was Active. For the same molecule, the Activity result in series [3] and in series [4] was “Toxic” in each case.
For `O=C(OCc1ccccc1O[C@@H]1O[C@H](CO)[C@@H](O)[C@H](O)[C@H]1O)c1c(O)cccc1O[C@@H]1O[C@H](CO)[C@@H](O)[C@H](O)[C@H]1O`, the result in [1] was Active. The Activity entry in series [3] and in series [4] was “Toxic” in each case.
On to `COc1ccc(O[C@@H]2O[C@@H](C)[C@H](O)[C@@H](O)[C@H]2O)c(C(=O)OCc2ccccc2O[C@@H]2O[C@H](CO)[C@@H](O)[C@H](O)[C@H]2O)c1O`, for which the result in series [1] and in series [2] was Active. Besides, the Activity entry in [3] and in series [4] was “Toxic” each time.
As to `COc1c(O)ccc(O[C@@H]2O[C@@H](C)[C@H](O)[C@@H](O)[C@H]2O)c1C(=O)OCc1ccccc1O[C@@H]1O[C@@H](C)[C@H](O)[C@@H](O)[C@H]1O`, the result in series [1] and in series [2] was Active. Besides, the Activity result in series [3] and in series [4] was “Toxic” throughout.
Regarding `C[C@@H]1O[C@@H](Oc2ccc(O)c(O)c2C(=O)OCc2ccccc2O[C@@H]2O[C@H](CO)[C@@H](O)[C@H](O)[C@H]2O)[C@H](O)[C@H](O)[C@H]1O`, the outcome in series [1] was Active. Besides, the Activity result in series [3] and in [4] was “Toxic” each time.
On to `COc1c(O)ccc(O[C@@H]2O[C@@H](C)[C@H](OC(C)=O)[C@@H](O)[C@H]2O)c1C(=O)OCc1ccccc1O[C@@H]1O[C@H](CO)[C@@H](O)[C@H](O)[C@H]1O`, for which the Activity in series [5] was 0.9 mU/mg; in [6], 29.05 U/mg; in series [7], 0.055 mU/mg; in series [13] it was 0.056 mU/mg; in series [15], 1.14 mU/mg; in series [16], “Dose-dependent effect”. The Activity was 29.78 U/mg in [18]; “tde” in [19]; “Dose-dependent effect” in [21]; “Toxic” in series [3]; 0.059 mU/mg in series [22]; 30.71 U/mg in [23]. Besides, the results for the Activity entry in series [4] and in [27] were “Toxic” and 0.72 mU/mg, respectively. Also, the result in [8], in series [20], in [24] and in series [26] was inactive. Besides, the Ratio in [9] was 1.594; in series [10], 2.824; in [25], 2.3. The outcome in series [1], in [2], in series [11], in series [12], in series [14] and in [17] was Active.
